Assay results reported in PMC3016492 (Cellular and Molecular Life Sciences: CMLS, 2010).
Read-outs that look alike come from different tables or passages of the source.

Experiments:
MK5 [1] = molecular target: T1, MK5 (Homo sapiens, UniProt Q8IW41); assay: MK5 kinase activity against PRAKtide substrate peptide; type: biochemical; settings: for inhibition of MK5 enzyme activity (in words): initial screening at 2 mM
T1 sequence (Q8IW41 1-473): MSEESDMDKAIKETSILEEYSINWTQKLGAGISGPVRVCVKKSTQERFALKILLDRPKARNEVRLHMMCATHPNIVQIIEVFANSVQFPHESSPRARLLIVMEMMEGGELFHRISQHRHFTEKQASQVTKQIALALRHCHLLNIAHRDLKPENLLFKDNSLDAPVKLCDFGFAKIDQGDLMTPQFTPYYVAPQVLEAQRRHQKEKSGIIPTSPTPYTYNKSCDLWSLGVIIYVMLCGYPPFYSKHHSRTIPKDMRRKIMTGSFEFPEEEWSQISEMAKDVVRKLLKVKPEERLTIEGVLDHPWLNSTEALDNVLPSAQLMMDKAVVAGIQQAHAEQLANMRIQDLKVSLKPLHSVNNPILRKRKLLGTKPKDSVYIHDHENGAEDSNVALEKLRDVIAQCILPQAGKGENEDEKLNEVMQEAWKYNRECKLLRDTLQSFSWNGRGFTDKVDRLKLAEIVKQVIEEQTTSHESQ

ROCK-II = settings: 10 μM; cited from earlier work
MK5 [2] = molecular target: T1, MK5; settings: read-out: IC50 MK5; cited from earlier work
PDK1 [3] = molecular target: T2, PDK1 (Homo sapiens, UniProt O15530); settings: 10 μM; cited from earlier work
T2 sequence (O15530 1-556): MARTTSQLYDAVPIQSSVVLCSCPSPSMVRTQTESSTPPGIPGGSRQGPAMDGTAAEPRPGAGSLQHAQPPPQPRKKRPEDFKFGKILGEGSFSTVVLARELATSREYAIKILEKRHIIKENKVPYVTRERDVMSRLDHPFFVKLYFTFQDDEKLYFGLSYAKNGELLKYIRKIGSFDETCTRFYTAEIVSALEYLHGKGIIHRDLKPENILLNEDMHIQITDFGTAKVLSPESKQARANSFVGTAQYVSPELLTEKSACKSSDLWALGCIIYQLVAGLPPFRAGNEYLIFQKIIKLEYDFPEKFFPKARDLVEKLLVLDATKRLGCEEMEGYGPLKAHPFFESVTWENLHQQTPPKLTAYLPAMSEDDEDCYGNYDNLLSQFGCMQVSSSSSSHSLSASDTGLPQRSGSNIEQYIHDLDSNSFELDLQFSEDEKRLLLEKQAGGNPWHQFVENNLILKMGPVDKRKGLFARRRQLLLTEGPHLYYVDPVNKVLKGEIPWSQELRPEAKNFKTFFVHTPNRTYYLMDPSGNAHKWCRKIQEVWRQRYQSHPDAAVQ

ERK2 = ERK2 (Homo sapiens, UniProt P28482); settings: 10 μM; cited from earlier work
ERK2, sequence (P28482 whole entry): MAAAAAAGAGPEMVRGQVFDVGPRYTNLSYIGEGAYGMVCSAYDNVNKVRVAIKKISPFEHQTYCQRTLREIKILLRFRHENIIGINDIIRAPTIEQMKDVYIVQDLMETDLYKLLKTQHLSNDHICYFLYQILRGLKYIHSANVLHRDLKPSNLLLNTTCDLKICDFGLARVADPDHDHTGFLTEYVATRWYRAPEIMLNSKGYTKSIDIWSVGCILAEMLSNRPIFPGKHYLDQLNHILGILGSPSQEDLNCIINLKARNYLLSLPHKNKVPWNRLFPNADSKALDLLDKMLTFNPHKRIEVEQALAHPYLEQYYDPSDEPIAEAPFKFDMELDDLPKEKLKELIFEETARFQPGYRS

DYRK1A [4] = molecular target: T3, DYRK1A (Homo sapiens, UniProt Q13627); settings: 10 μM; cited from earlier work
PLK1 = PLK1 (Homo sapiens, UniProt P53350); settings: 10 μM; cited from earlier work
PLK1, sequence (P53350 whole entry): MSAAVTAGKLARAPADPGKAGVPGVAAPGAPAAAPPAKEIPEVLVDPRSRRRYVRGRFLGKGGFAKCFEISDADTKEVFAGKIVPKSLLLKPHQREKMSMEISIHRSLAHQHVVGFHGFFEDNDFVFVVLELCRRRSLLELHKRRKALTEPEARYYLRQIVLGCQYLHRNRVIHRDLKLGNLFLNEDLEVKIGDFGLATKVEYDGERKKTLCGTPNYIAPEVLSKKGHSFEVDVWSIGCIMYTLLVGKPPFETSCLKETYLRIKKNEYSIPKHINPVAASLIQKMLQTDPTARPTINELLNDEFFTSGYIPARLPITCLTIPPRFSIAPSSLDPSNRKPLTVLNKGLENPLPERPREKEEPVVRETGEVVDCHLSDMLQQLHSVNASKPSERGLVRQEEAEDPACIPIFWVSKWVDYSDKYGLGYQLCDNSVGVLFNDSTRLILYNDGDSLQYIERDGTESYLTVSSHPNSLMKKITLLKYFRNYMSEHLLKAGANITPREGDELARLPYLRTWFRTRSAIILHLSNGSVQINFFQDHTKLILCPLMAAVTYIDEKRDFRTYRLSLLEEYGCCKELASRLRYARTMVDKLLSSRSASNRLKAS

IKKβ = settings: 10 μM; cited from earlier work
PKB2 = settings: 10 μM; cited from earlier work
MSK1 = settings: 10 μM; cited from earlier work
ERK8 = settings: 10 μM; cited from earlier work
PHK = settings: 10 μM; cited from earlier work
MK3 = MK3 (Homo sapiens, UniProt Q16644); settings: 10 μM; cited from earlier work
MK3, sequence (Q16644 whole entry, species assumed): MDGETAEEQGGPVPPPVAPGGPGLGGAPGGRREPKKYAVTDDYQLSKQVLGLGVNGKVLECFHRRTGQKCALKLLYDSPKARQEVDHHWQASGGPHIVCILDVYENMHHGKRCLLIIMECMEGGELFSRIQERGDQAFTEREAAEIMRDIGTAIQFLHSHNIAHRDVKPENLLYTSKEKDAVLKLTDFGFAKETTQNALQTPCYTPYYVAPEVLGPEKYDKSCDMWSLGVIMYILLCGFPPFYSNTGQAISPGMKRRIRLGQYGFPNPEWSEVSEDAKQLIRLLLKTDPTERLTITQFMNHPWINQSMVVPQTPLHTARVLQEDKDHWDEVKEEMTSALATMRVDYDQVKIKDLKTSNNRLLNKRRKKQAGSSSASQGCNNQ

PDK1 [5] = molecular target: T2, PDK1; settings: 10 μM; cited from earlier work; remark: listed apart in the source
MK5 [6] = molecular target: T1, MK5; settings: read-out: IC50 MK5; cited from earlier work; remark: listed apart in the source
PKA = PKA (Homo sapiens, UniProt P17612); settings: 10 μM; cited from earlier work
Aurora B = settings: 10 μM; cited from earlier work
DYRK1A [7] = molecular target: T3, DYRK1A; settings: 10 μM; cited from earlier work; remark: listed apart in the source
p70^S6K = settings: 10 μM; cited from earlier work
RSK2 = settings: 10 μM; cited from earlier work
p38δ = settings: 10 μM; cited from earlier work
smMLCK = settings: 10 μM; cited from earlier work
GSK3β = settings: 10 μM; cited from earlier work
[8] = test system: PKA-induced nuclear export of MK5; assay: PKA-induced nuclear export of EGFP-MK5 in PC12 cells; type: cell-based; settings: 10 μM forskolin, 30 min, no compound 11, untreated control 6%
How it was run: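 PC12 cells were grown in F-12K with 2 mM L-glutamine, 1.5 g/l sodium bicarbonate, 15% horse serum, 2.5% fetal calf serum, penicillin and streptomycin. They were transfected with EGFP-MK5 by nucleofection, then left untreated or pretreated with 20 μM test compound. Next came 10 μM forskolin for 30 min. Cells were fixed in 4% formaldehyde for 10 min and washed in PBS. Several hundred cells were scored by confocal microscopy for nuclear plus cytosolic EGFP-MK5.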

CCN1C[C@]2(COC)[C@H](O)C[C@H](OC)[C@@]34[C@@H]5C[C@@]6(O)[C@H](OC(=O)c7ccccc7)[C@@H]5[C@@](OC(C)=O)([C@@H]([C@H](OC)[C@H]23)[C@@H]14)[C@@H](O)[C@@H]6OC [Compound 6, aconitine]
inhibition of MK5 enzyme activity (in words) (MK5 [1]): completely blocked

CCN1C[C@]2(COC)[C@H](O)C[C@H](OC)[C@]34C1[C@H]([C@H](OC)[C@H]23)[C@]1(O)[C@H]2[C@@H](O)[C@](O)(C[C@H]24)[C@@H](OC)[C@@H]1O [Compound 8, aconine]
Ki (MK5 [1]): 301 µM
IC50 MK5 (in words) (MK5 [1]; dose-response, PRAKtide substrate): in the mM range
inhibition of MK5 enzyme activity (in words) (MK5 [1]): completely blocked
mode of inhibition against ATP (MK5 [1]; varying ATP concentrations, Lineweaver-Burk): ATP-competitive

O=C(O[C@@H]1Cc2c(O)cc(O)cc2O[C@@H]1c1cc(O)c(O)c(O)c1)c1cc(O)c(O)c(O)c1 [EGCG, epigallocatechin gallate]
inhibition of in vitro kinase activity of ROCK-II (ROCK-II): ~ 90%
IC50 (MK5 [2]): < 10 µM
inhibition of in vitro kinase activity of PDK1 (PDK1 [3]): ~ 90%
inhibition of in vitro kinase activity of ERK2 (ERK2): ~ 90%
inhibition of in vitro kinase activity of DYRK1A (DYRK1A [4]): ~ 90%

COc1ccc(C=CC(=O)c2c(O)cc(OC)cc2OC)cc1 [flavokavain A]
inhibition of PLK1 (PLK1): 40–70%
inhibition of IKKβ (in words, relative to MK5) (IKKβ): more or to a similar extent
inhibition of PKB2 (PKB2): 40–70%
inhibition of MSK1 (MSK1): 40–70%
inhibition of ERK8 (ERK8): 40–70%
inhibition of PHK (PHK): 40–70%
inhibition of MK3 (in words, relative to MK5) (MK3): more or to a similar extent
inhibition of PDK1 (PDK1 [5]): 40–70%
IC50 (MK5 [6]): 10 µM
inhibition of PKA (PKA): 40–70%
inhibition of Aurora B (in words, relative to MK5) (Aurora B): more or to a similar extent
inhibition of DYRK1A (in words, relative to MK5) (DYRK1A [7]): more or to a similar extent
inhibition of p70^S6K (p70^S6K): 40–70%
inhibition of RSK2 (RSK2): 40–70%
inhibition of p38δ (p38δ): 40–70%
inhibition of smMLCK (smMLCK): 40–70%
inhibition of GSK3β (GSK3β): 40–70%

C=C[C@@]1(C)CC(=O)[C@]2(O)[C@@]3(C)[C@@H](O)CCC(C)(C)[C@@H]3[C@H](O)[C@H](OC(C)=O)[C@@]2(C)O1 [forskolin]
cells displaying both nuclear and cytosolic EGFP-MK5 [8]: approximately 84%
cells displaying both nuclear and cytosolic EGFP-MK5 ([8]; listed as Forskolin): 84%
